# This is a sample that favours compounds with a hit; in the whole collection about 3.5% have one here.
# MrgX1 ag: agonists of human MrgX1 receptor, primary screen, HEK293 cells, Fluo-4 calcium flux; Mas-related G-protein coupled receptor member X1 (Homo sapiens), Q96LB2; Fluo-4 calcium fluorescence, agonist mode; hits give high values; B-score at 10 µM; 310,000 compounds, 0.44% hits;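 active = calcium response B-score plate-corrected fluorescence ratio at least 3 library SD, with starting fluorescence B-score inside 5 SD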
# Target sequence (Q96LB2 whole entry, looked up): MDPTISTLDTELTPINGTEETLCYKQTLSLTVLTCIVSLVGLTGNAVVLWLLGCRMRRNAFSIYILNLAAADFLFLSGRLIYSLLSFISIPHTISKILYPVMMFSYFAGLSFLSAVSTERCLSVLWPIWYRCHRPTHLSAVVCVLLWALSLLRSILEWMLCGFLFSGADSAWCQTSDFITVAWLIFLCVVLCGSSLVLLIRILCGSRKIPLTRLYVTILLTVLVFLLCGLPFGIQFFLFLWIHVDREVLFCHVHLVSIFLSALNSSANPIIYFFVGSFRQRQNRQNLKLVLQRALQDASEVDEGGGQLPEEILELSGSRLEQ
#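 times = overnight plating, then 30 min 37 °C plus 30 min room-temperature dye loading | assay system = stable human MrgX1 HEK293 cell line | input = fifteen thousand cells per well | signal = kinetic calcium dye fluorescence, Fluo-4 NW | dosing = compound delivered in addition one of three | read-out = B-scored fluorescence response ratio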
# MrgX1 PAM: positive allosteric modulators of MrgX1, primary screen, HEK293 cells, Fluo-4 calcium flux. Mas-related G-protein coupled receptor member X1 (Homo sapiens), Q96LB2. FDSS; hits give high values. B-score at 10 µM. 310,000 compounds, 0.63% hits;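 active = plate-corrected calcium response at least 3 library SD above typical, normal starting fluorescence, not activating the receptor alone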;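 note: compound read alongside a low EC10 to EC30 dose of BAM8-22 agonist; peak minus trough fluorescence over baseline measured at the second addition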
# MrgX1 antagonist: antagonists of human MrgX1 receptor, primary screen, HEK293 cells, Fluo-4 calcium flux; 310,000 compounds, 1.3% hits; AID 588676, 2011; B-score at 10 µM; BAM8-22 antagonism; hits give low values; Mas-related G-protein coupled receptor member X1 (Homo sapiens), Q96LB2;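 active = calcium-response B-score plate-corrected more than 3 library SD below zero, starting fluorescence within 5 deviations, no agonist response on first addition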;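 note: peak minus trough fluorescence over baseline after final BAM8-22 challenge near maximal dose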
# RGS4 pot: RGS4 potentiators or activators, primary screen, cell-based, HEK293 M3R inducible RGS4, calcium flux; carbachol calcium flux Fluo4; hits give low values; B-score at 10 µM; 310,000 compounds, 0.92% hits;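 active = B-score of the integrated calcium signal more than 4 SD below the library mean, with starting fluorescence not abnormally high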;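 note: negative B-score means reduced calcium response which marks RGS4 activation or potentiation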
#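 Material: Inducible-RGS4 HEK293 cells carrying M3 receptor; also added: carbachol at ECmax as muscarinic agonist stimulus; incubation: compound preincubation 20 min at room temperature before agonist; signal: Fluo4-AM (2 µM) calcium-flux fluorescence, kinetic read; measure: integrated calcium ratio converted to B score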
# RGS4 block: RGS4 inhibitors, primary screen, cell-based, HEK293 M3R inducible RGS4, calcium flux | Regulator of G-protein signaling 4 (Homo sapiens), P49798 | Fluo-4 calcium flux; hits give high values; triggered by carbachol at its EC20 | B-score at 10 µM | 310,000 compounds, 0.45% hits | AID 463165, 2010;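 active = B-score, a plate-corrected calcium signal, over three deviations above library mean, with baseline fluorescence within five deviations of library mean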;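 note: RGS4 expression induced by doxycycline in cells with stable M3 receptor; B-score is computed from the integrated fluorescence ratio over baseline after carbachol; higher B-score means a larger calcium signal and so more RGS4 inhibition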
# Target sequence (P49798 whole entry, looked up): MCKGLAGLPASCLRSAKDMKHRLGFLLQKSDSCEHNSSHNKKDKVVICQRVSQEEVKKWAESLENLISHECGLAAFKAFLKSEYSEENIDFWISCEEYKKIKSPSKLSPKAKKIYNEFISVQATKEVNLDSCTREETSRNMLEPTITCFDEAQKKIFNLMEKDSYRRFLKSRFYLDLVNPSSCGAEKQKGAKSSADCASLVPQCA
# RGS4 act valid: reduced carbachol calcium response, RGS4-induced M3R cells, confirmation, RGS4 activator project, cell-based, HEK293 M3R/RGS4 inducible, calcium flux, duplicate. inhibition, % at 10 µM. carbachol calcium flux Fluo4. AID 602282, 2012. 1,100 compounds, 89% hits. shares compounds with RGS4 pot;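 active = inhibition above 3 SD of the buffer control wells, cut at about 41% in these data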;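 note: signal is the integrated peak-minus-minimum Fluo4 fluorescence over baseline ratio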
# RGS4 act ctr: activity in cells without induced RGS4 expression | shares compounds with RGS4 pot | HEK293 M3R non-induced RGS4, Fluo4 calcium flux; after carbachol challenge at its EC90 | inhibition, % at 10 µM | 1,100 compounds, 82% hits | AID 602283;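 active = inhibition exceeding 3 SD of buffer-only control wells, cut at about 26% in these data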;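 note: percent drop in integrated peak-minus-baseline over baseline Fluo4 ratio after carbachol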
# * hit, by the source's call; i = inactive; / = not tested or not shown.
SMILES,MrgX1 ag,MrgX1 PAM,MrgX1 antagonist,RGS4 pot,RGS4 block,RGS4 act valid,RGS4 act ctr
Cc1nc(-c2ccc(S(=O)(=O)Oc3ccc(Cl)cc3Cl)s2)cs1,i,i,i,-8.42*,i,89.0*,70.8*
COC(=O)c1cccc(Nc2nc(-c3cccnc3)nc3ccccc23)c1,i,i,i,-8.43*,i,42.0*,0.0
O=C(CCS(=O)(=O)c1ccccc1)NC1CCCCC1,i,i,i,i,i,/,/
COc1ccc(NC(=O)c2ccc3ccccc3n2)cc1S(=O)(=O)N1CCCCC1,i,i,i,-8.62*,i,92.0*,49.3*
CCN(CC)S(=O)(=O)c1ccc(OC)c(NC(=O)OCc2ccccc2)c1,i,i,i,i,i,/,/
NC(=O)CSc1oc(-c2ccco2)nc1S(=O)(=O)c1ccc(Br)cc1,i,i,i,i,i,/,/
O=C(CNc1ccccc1)c1ccc([N+](=O)[O-])cc1,i,i,i,-11.2*,i,76.5*,83.8*
CCCCCCCCCn1c2c(c(=N)c3c1CCC3)CCCC2,/,/,/,-11.3*,i,92.5*,95.3*
O=S(=O)(Nc1ccc(Cl)cc1)c1ccc(N2CCOCC2)c(NC(=S)NC2CC2)c1,i,i,i,-11.7*,i,0.0,0.0
Cc1ccc2cc(NC(=O)c3ccc(C(C)(C)C)cc3)ccc2n1,i,i,i,-8.23*,i,84.5*,80.8*
COc1cccc2cc(C(=O)CS(=O)(=O)c3ccc(C(C)(C)C)cc3)c(=O)oc12,i,i,i,i,i,/,/
C=CCN1C(=O)/C(=C2\SC(N3CCOCC3)=NC2=O)c2cc(Br)ccc21,i,i,i,-8.63*,i,86.0*,62.8*
Cc1ccc(C(OC(=O)c2ccco2)C(=O)NC(C)(C)C)cc1 (centres undefined),i,i,i,i,i,/,/
C[N+]1(C)CC[C@H](OC(=O)[C@@](O)(c2ccccc2)C2CCCC2)C1,i,i,i,i,i,/,/
O=C(NCCSCc1ccccc1)c1ccc(C2SCC(=O)N2Cc2ccccc2)cc1 (centres undefined),i,i,i,-11.4*,i,88.0*,42.3*
CCCCn1c(N)c(N(CC(C)C)C(=O)CCNC(=O)c2ccccc2Cl)c(=O)[nH]c1=O,i,i,i,i,i,/,/
Cc1ccc(-n2nc(C)c3c2OC(N)=C(C#N)C3c2ccncc2)cc1 (centres undefined),i,i,i,i,i,/,/
Cc1c(C(=O)N(C)C2CCCCC2)sc2ncnc(N3CCN(c4ccccc4)CC3)c12,i,i,i,-9.65*,i,0.0,28.3*
CSc1ccc2c(c1)C(N1CCN(C)CC1)Cc1ccc(F)cc1S2 (centres undefined),i,i,i,-11.5*,i,94.0*,89.8*
Cc1cc(NC(=O)c2ccc3c(c2)OCCO3)ccc1NC(=O)c1cc2ccccc2o1,i,i,i,-8.67*,i,77.5*,0.0
CC(C)NS(=O)(=O)c1ccc(CCC(=O)N2CCc3ccccc3C2)cc1,i,i,i,-7.54*,i,0.0,0.0
O=C(COc1ccccc1)Nc1cccc(-c2nc3ccccc3[nH]2)c1,i,i,i,-8.13*,i,76.5*,37.3*
C=CCN1C(=O)CSC1=Nc1ccc(NC(C)=O)cc1,i,i,i,i,i,/,/
CCOC(=O)Nc1ccc2c(c1)N(C(=O)C(C)N1CCCC1)c1ccccc1CC2 (centres undefined),i,i,i,-7.89*,i,85.5*,83.8*
CCC(C)c1ccccc1NC(=O)CN1CCN(C/C=C/c2ccccc2)CC1 (centres undefined),i,i,i,-10.3*,i,76.0*,83.8*
SMILES,MrgX1 ag,MrgX1 PAM,MrgX1 antagonist,RGS4 pot,RGS4 block,RGS4 act valid,RGS4 act ctr
CC1CCCCN1CC(=O)Nc1ccc(Oc2ccccc2)cc1 (centres undefined),i,i,i,-9.09*,i,93.0*,87.3*
COc1ccc(-c2csc(NC(=O)c3ccccc3C(=O)O)n2)cc1,i,i,i,i,i,/,/
CC(C)Nc1nc(NC(C)C)nc(N(C#N)CCOc2ccc(Cl)cc2Cl)n1,i,i,i,-7.76*,i,63.0*,83.8*
COc1ccc(-c2csc3ncnc(N4CCN(c5ccccc5OC)CC4)c23)cc1,i,i,i,-8.6*,i,86.0*,48.8*
CC(=O)N[C@@H]1[C@@H](O)[C@@H]2OC(c3ccccc3)OC[C@H]2O[C@@H]1N=[N+]=[N-] (some centres undefined),i,i,i,i,i,/,/
CCOC1=C/C(=C/c2c(N)n3nc(-c4ccccc4)sc3nc2=O)C=CC1=O,/,/,/,-12.1*,i,65.0*,33.3*
O=c1c(Cl)c(Cl)cnn1Cc1nnc(-c2ccc(Cl)cc2)o1,/,/,/,i,i,/,/
NC(=O)c1ccc(-c2nnc(Nc3ccc(S(N)(=O)=O)cc3)c3ccccc23)cc1,i,i,i,i,i,/,/
COc1ccc(CC(=O)Nc2c3c(nn2C(C)(C)C)CS(=O)(=O)C3)cc1,i,i,i,i,i,/,/
C=CCn1c(C)cc(-c2csc(NC(=O)CCc3nc4ccccc4c(=O)[nH]3)n2)c1C,i,i,i,-8.45*,i,68.5*,0.0
CCn1c(C)cc(/C=C2/SC(=S)NC2=O)c1C,i,i,i,i,i,/,/
COc1ccc(CCNc2nc(N3CCCCC3)nc(N3CCCCC3)n2)cc1OC,i,i,i,-8.36*,i,76.5*,46.3*

# Screening data as filed in PubChem.
